{
  "source": "ChEMBL document CHEMBL1649319",
  "about": "“In vitro antifungal activities of isavuconazole and comparators against rare yeast pathogens” (2010)",
  "data": [
    {"system": "Saccharomyces cerevisiae", "test": "Antifungal activity against Saccharomyces cerevisiae after 5 days by broth microdilution method", "format": "functional", "settings": "120 h", "units": {"MIC50": "µg/mL", "MIC90": "µg/mL"}, "values": [
      {"smiles": "C[C@@H](c1ncncc1F)[C@](O)(Cn1cncn1)c1ccc(F)cc1F", "note": "[VORICONAZOLE]", "MIC50": 0.125, "MIC90": 0.25}
    ]},
    {"system": "Rhodotorula mucilaginosa", "test": "Antifungal activity against Rhodotorula mucilaginosa after 7 days by Etest", "format": "functional", "settings": "168 h", "units": {"MIC50": "µg/mL", "MIC90": "µg/mL"}, "values": [
      {"smiles": "C[C@@H](c1ncncc1F)[C@](O)(Cn1cncn1)c1ccc(F)cc1F", "note": "[VORICONAZOLE]", "MIC50": "> 16", "MIC90": "> 16"}
    ]},
    {"system": "Rhodotorula mucilaginosa", "test": "Antifungal activity against Rhodotorula mucilaginosa after 7 days by broth microdilution method", "format": "functional", "settings": "168 h", "units": {"MIC50": "µg/mL", "MIC90": "µg/mL"}, "values": [
      {"smiles": "C[C@@H](c1ncncc1F)[C@](O)(Cn1cncn1)c1ccc(F)cc1F", "note": "[VORICONAZOLE]", "MIC50": 2, "MIC90": 8}
    ]},
    {"system": "Magnusiomyces capitatus", "test": "Antifungal activity against Dipodascus capitatus after 3 days by broth microdilution method", "format": "functional", "settings": "72 h", "units": {"MIC50": "µg/mL", "MIC90": "µg/mL"}, "values": [
      {"smiles": "C[C@@H](c1ncncc1F)[C@](O)(Cn1cncn1)c1ccc(F)cc1F", "note": "[VORICONAZOLE]", "MIC50": 0.06, "MIC90": 0.25}
    ]},
    {"system": "Magnusiomyces capitatus", "test": "Antifungal activity against Dipodascus capitatus after 4 days by Etest", "format": "functional", "settings": "96 h", "units": {"MIC50": "µg/mL", "MIC90": "µg/mL"}, "values": [
      {"smiles": "C[C@@H](c1ncncc1F)[C@](O)(Cn1cncn1)c1ccc(F)cc1F", "note": "[VORICONAZOLE]", "MIC50": 0.03, "MIC90": 0.06}
    ]},
    {"system": "Magnusiomyces capitatus", "test": "Antifungal activity against Dipodascus capitatus after 48 hrs by broth microdilution method", "format": "functional", "settings": "not given", "method_in_brief": "(§1)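 CLSI M27-A3 broth microdilution. Isolates were identified by ITS1-5.8S-ITS2 sequencing, kept at −70°C in sterile water, and revived on potato dextrose or Sabouraud agar. Drug ranges in wells were 0.015–16 or 0.125–128 μg/ml, depending on the agent. Plates were incubated at 35°C and MICs read visually at 48 h. QC strains were C. krusei ATCC 6258 and C. parapsilosis ATCC 22019.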", "units": {"MIC50": "µg/mL", "MIC90": "µg/mL"}, "values": [
      {"smiles": "C[C@@H](c1ncncc1F)[C@](O)(Cn1cncn1)c1ccc(F)cc1F", "note": "[VORICONAZOLE]", "MIC50": 0.06, "MIC90": 0.25}
    ]},
    {"system": "Magnusiomyces capitatus", "test": "Antifungal activity against Dipodascus capitatus after 48 hrs by Etest", "format": "functional", "settings": "not given", "method_in_brief": "(§2)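 Etest on 2% glucose-RPMI agar. Yeast suspensions were swabbed across the plates and strips applied, then incubated at 35°C for 48 h. MIC was the lowest concentration where the elliptical inhibition zone border met the strip scale. Each reading was raised to the next 2-fold dilution on the CLSI scale and converted to log2. Isolates were revived from −70°C stocks on potato dextrose or Sabouraud agar.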", "units": {"MIC50": "µg/mL", "MIC90": "µg/mL"}, "values": [
      {"smiles": "C[C@@H](c1ncncc1F)[C@](O)(Cn1cncn1)c1ccc(F)cc1F", "note": "[VORICONAZOLE]", "MIC50": 0.03, "MIC90": 0.06}
    ]},
    {"system": "Rhodotorula mucilaginosa", "test": "Antifungal activity against Rhodotorula mucilaginosa after 48 hrs by broth microdilution method", "format": "functional", "settings": "not given", "method_in_brief": "as §1", "units": {"MIC50": "µg/mL", "MIC90": "µg/mL"}, "values": [
      {"smiles": "C[C@@H](c1ncncc1F)[C@](O)(Cn1cncn1)c1ccc(F)cc1F", "note": "[VORICONAZOLE]", "MIC50": 2, "MIC90": 8}
    ]},
    {"system": "Rhodotorula mucilaginosa", "test": "Antifungal activity against Rhodotorula mucilaginosa after 48 hrs by Etest", "format": "functional", "settings": "not given", "method_in_brief": "as §2", "units": {"MIC50": "µg/mL", "MIC90": "µg/mL"}, "values": [
      {"smiles": "C[C@@H](c1ncncc1F)[C@](O)(Cn1cncn1)c1ccc(F)cc1F", "note": "[VORICONAZOLE]", "MIC50": "> 16", "MIC90": "> 16"}
    ]},
    {"system": "Saccharomyces cerevisiae", "test": "Antifungal activity against Saccharomyces cerevisiae after 48 hrs by broth microdilution method", "format": "functional", "settings": "not given", "method_in_brief": "as §1", "units": {"MIC50": "µg/mL", "MIC90": "µg/mL"}, "values": [
      {"smiles": "C[C@@H](c1ncncc1F)[C@](O)(Cn1cncn1)c1ccc(F)cc1F", "note": "[VORICONAZOLE]", "MIC50": 0.125, "MIC90": 0.25}
    ]},
    {"system": "Saccharomyces cerevisiae", "test": "Antifungal activity against Saccharomyces cerevisiae after 48 hrs by Etest", "format": "functional", "settings": "not given", "method_in_brief": "as §2", "units": {"MIC50": "µg/mL", "MIC90": "µg/mL"}, "values": [
      {"smiles": "C[C@@H](c1ncncc1F)[C@](O)(Cn1cncn1)c1ccc(F)cc1F", "note": "[VORICONAZOLE]", "MIC50": 0.03, "MIC90": 0.125}
    ]},
    {"system": "Cutaneotrichosporon mucoides", "test": "Antifungal activity against Trichosporon mucoides after 48 hrs by broth microdilution method", "format": "functional", "settings": "not given", "method_in_brief": "as §1", "units": {"MIC50": "µg/mL", "MIC90": "µg/mL"}, "values": [
      {"smiles": "C[C@@H](c1ncncc1F)[C@](O)(Cn1cncn1)c1ccc(F)cc1F", "note": "[VORICONAZOLE]", "MIC50": 0.06, "MIC90": 0.25}
    ]},
    {"system": "Cutaneotrichosporon mucoides", "test": "Antifungal activity against Trichosporon mucoides after 48 hrs by Etest", "format": "functional", "settings": "not given", "method_in_brief": "as §2", "units": {"MIC50": "µg/mL", "MIC90": "µg/mL"}, "values": [
      {"smiles": "C[C@@H](c1ncncc1F)[C@](O)(Cn1cncn1)c1ccc(F)cc1F", "note": "[VORICONAZOLE]", "MIC50": 0.03, "MIC90": 0.125}
    ]},
    {"system": "Trichosporon inkin", "test": "Antifungal activity against Trichosporon inkin after 48 hrs by broth microdilution method", "format": "functional", "settings": "not given", "method_in_brief": "as §1", "units": {"MIC50": "µg/mL", "MIC90": "µg/mL"}, "values": [
      {"smiles": "C[C@@H](c1ncncc1F)[C@](O)(Cn1cncn1)c1ccc(F)cc1F", "note": "[VORICONAZOLE]", "MIC50": 0.06, "MIC90": 0.25}
    ]},
    {"system": "Trichosporon inkin", "test": "Antifungal activity against Trichosporon inkin after 48 hrs by Etest", "format": "functional", "settings": "not given", "method_in_brief": "as §2", "units": {"MIC50": "µg/mL", "MIC90": "µg/mL"}, "values": [
      {"smiles": "C[C@@H](c1ncncc1F)[C@](O)(Cn1cncn1)c1ccc(F)cc1F", "note": "[VORICONAZOLE]", "MIC50": 0.03, "MIC90": 0.125}
    ]},
    {"system": "not listed separately", "test": "Antifungal activity against Trichosporon jirovecii after 48 hrs by broth microdilution method", "format": "functional", "settings": "Cutaneotrichosporon jirovecii", "method_in_brief": "as §1", "units": {"MIC50": "µg/mL", "MIC90": "µg/mL"}, "values": [
      {"smiles": "C[C@@H](c1ncncc1F)[C@](O)(Cn1cncn1)c1ccc(F)cc1F", "note": "[VORICONAZOLE]", "MIC50": 0.06, "MIC90": 0.25}
    ]},
    {"system": "not listed separately", "test": "Antifungal activity against Trichosporon jirovecii after 48 hrs by Etest", "format": "functional", "settings": "Cutaneotrichosporon jirovecii", "method_in_brief": "as §2", "units": {"MIC50": "µg/mL", "MIC90": "µg/mL"}, "values": [
      {"smiles": "C[C@@H](c1ncncc1F)[C@](O)(Cn1cncn1)c1ccc(F)cc1F", "note": "[VORICONAZOLE]", "MIC50": 0.03, "MIC90": 0.125}
    ]},
    {"system": "not listed separately", "test": "Antifungal activity against Trichosporon domesticum after 48 hrs by broth microdilution method", "format": "functional", "settings": "Apiotrichum domesticum", "method_in_brief": "as §1", "units": {"MIC50": "µg/mL", "MIC90": "µg/mL"}, "values": [
      {"smiles": "C[C@@H](c1ncncc1F)[C@](O)(Cn1cncn1)c1ccc(F)cc1F", "note": "[VORICONAZOLE]", "MIC50": 0.06, "MIC90": 0.25}
    ]},
    {"system": "not listed separately", "test": "Antifungal activity against Trichosporon domesticum after 48 hrs by Etest", "format": "functional", "settings": "Apiotrichum domesticum", "method_in_brief": "as §2", "units": {"MIC50": "µg/mL", "MIC90": "µg/mL"}, "values": [
      {"smiles": "C[C@@H](c1ncncc1F)[C@](O)(Cn1cncn1)c1ccc(F)cc1F", "note": "[VORICONAZOLE]", "MIC50": 0.03, "MIC90": 0.125}
    ]},
    {"system": "Trichosporon asahii", "test": "Antifungal activity against Trichosporon asahii after 48 hrs by broth microdilution method", "format": "functional", "settings": "not given", "method_in_brief": "as §1", "units": {"MIC50": "µg/mL", "MIC90": "µg/mL"}, "values": [
      {"smiles": "C[C@@H](c1ncncc1F)[C@](O)(Cn1cncn1)c1ccc(F)cc1F", "note": "[VORICONAZOLE]", "MIC50": 0.06, "MIC90": 0.25}
    ]},
    {"system": "Trichosporon asahii", "test": "Antifungal activity against Trichosporon asahii after 48 hrs by Etest", "format": "functional", "settings": "not given", "method_in_brief": "as §2", "units": {"MIC50": "µg/mL", "MIC90": "µg/mL"}, "values": [
      {"smiles": "C[C@@H](c1ncncc1F)[C@](O)(Cn1cncn1)c1ccc(F)cc1F", "note": "[VORICONAZOLE]", "MIC50": 0.03, "MIC90": 0.125}
    ]},
    {"system": "Cutaneotrichosporon mucoides", "test": "Antifungal activity against Trichosporon mucoides assessed as percent susceptible isolates after 48 hrs by broth microdilution method", "format": "functional", "settings": "not given", "method_in_brief": "(§3)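 Broth microdilution MICs (CLSI, 35°C, visual read at 48 h) were sorted into categories using CLSI M27-A3 triazole breakpoints. Susceptible was ≤1 or ≤8 μg/ml, SDD was 2 or 16–32 μg/ml, and resistant was ≥4 or ≥64 μg/ml, depending on the agent. Each category is the percentage of isolates falling in it.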", "units": {"MIC50": "µg/mL", "MIC90": "µg/mL"}, "values": [
      {"smiles": "C[C@@H](c1ncncc1F)[C@](O)(Cn1cncn1)c1ccc(F)cc1F", "note": "[VORICONAZOLE]", "MIC50": 0.06, "MIC90": 0.25}
    ]},
    {"system": "Cutaneotrichosporon mucoides", "test": "Antifungal activity against Trichosporon mucoides assessed as percent susceptible/dose-dependent isolates after 48 hrs by broth microdilution method", "format": "functional", "settings": "not given", "method_in_brief": "as §3", "units": {"MIC50": "µg/mL", "MIC90": "µg/mL"}, "values": [
      {"smiles": "C[C@@H](c1ncncc1F)[C@](O)(Cn1cncn1)c1ccc(F)cc1F", "note": "[VORICONAZOLE]", "MIC50": 0.06, "MIC90": 0.25}
    ]},
    {"system": "Trichosporon", "test": "Antifungal activity against Trichosporon sp. after 3 days by broth microdilution method", "format": "functional", "settings": "72 h", "units": {"MIC50": "µg/mL", "MIC90": "µg/mL"}, "values": [
      {"smiles": "C[C@@H](c1ncncc1F)[C@](O)(Cn1cncn1)c1ccc(F)cc1F", "note": "[VORICONAZOLE]", "MIC50": 0.06, "MIC90": 0.25}
    ]},
    {"system": "Trichosporon", "test": "Antifungal activity against Trichosporon sp. after 4 days by Etest", "format": "functional", "settings": "96 h", "units": {"MIC50": "µg/mL", "MIC90": "µg/mL"}, "values": [
      {"smiles": "C[C@@H](c1ncncc1F)[C@](O)(Cn1cncn1)c1ccc(F)cc1F", "note": "[VORICONAZOLE]", "MIC50": 0.03, "MIC90": 0.125}
    ]}
  ]
}
